# bIAP act – bovine intestinal alkaline phosphatase activators, primary screen, biochemical, bovine IAP, CDP-star luminescence. activation factor at 20 µM. purified bovine IAP, 30 min; hits give high values; fold of DMSO-control signal, blank-subtracted. alkaline phosphatase, intestinal [Bos taurus]. 200,000 tested, 0.17% active;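 active = activation factor of 2 or more at 20 µM, a signal rise over negative controls twice the positive control's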
# mIAP block – inhibitors of mouse IAP, primary screen, biochemical, luminescence, uHTS; inhibition, % at 10 µM; purified mouse IAP, CDP-Star luminescence, 30 min; 330,000 tested, 0.2% active; AID 2806, 2010;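 active = inhibition of at least 40% at 10 µM in the primary screen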;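 note: plate controls were DMSO with enzyme for no effect and no enzyme wells for full effect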
# bIAP inh – bovine intestinal alkaline phosphatase inhibitors, primary screen, selectivity assay for TNAP inhibitor project, biochemical, bovine IAP, CDP-star luminescence; alkaline phosphatase, intestinal [Bos taurus]; purified bovine IAP, 30 min; inhibition, % at 20 µM; 190,000 tested, under 10 active; AID 1019, 2008;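 active = over 50% inhibition of intestinal alkaline phosphatase at 20 µM in the single-dose screen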
#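 test system = bovine IAP enzyme | medium = DEA buffer 100 mM, pH 9.8, with MgCl2 1.0 mM, ZnCl2 0.02 mM | detection = luminescence | dosing = single compound dose of 20 µM, 2% DMSO final | incubation = 30 min reaction at room temperature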
# mIAP activ – activators of mouse IAP, primary screen, biochemical, luminescence, uHTS; 330,000 tested, 0.24% active; activation factor at 10 µM; muIAP, CDP-Star luminescence, 30 min; hits give high values; 1 = vehicle-only enzyme signal, 0 = enzyme-free wells;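 active = activation factor of at least 2 at 20 µM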
#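 System: Mouse IAP enzyme | Also added: CDP-Star substrate | Dosing: Compounds dispensed in DMSO | Schedule: 30 min enzyme-substrate-compound incubation at room temperature | Technique: Chemiluminescence readout | Control set: DMSO-only wells and no-enzyme negative control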
# hIAP block – human IAP inhibitors, primary screen, biochemical, luminescence, uHTS; 330,000 tested, 0.12% active; purified IAP, CDP-Star luminescence, 30 min; inhibition, % at 10 µM;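 active = inhibition reaching a set limit with compound at 10 µM in the primary screen, cut at about 35% in these data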;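 note: plate controls were DMSO wells with enzyme for no effect and no-enzyme buffer wells for full effect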
# Target sequence (P09923 whole entry, looked up): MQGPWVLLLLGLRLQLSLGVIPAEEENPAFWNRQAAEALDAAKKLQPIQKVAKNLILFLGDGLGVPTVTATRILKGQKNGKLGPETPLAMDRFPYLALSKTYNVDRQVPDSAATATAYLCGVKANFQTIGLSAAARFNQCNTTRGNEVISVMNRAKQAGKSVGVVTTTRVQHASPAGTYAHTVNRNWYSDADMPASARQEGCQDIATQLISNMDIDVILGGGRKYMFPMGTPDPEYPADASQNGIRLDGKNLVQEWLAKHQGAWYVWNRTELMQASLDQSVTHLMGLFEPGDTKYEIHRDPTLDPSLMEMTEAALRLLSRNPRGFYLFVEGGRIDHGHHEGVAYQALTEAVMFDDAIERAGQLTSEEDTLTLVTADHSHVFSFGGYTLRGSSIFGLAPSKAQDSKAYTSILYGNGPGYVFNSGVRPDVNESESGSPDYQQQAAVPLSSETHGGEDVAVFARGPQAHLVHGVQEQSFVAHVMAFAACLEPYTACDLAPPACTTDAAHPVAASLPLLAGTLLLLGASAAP
# hIAP act – human IAP activators, primary screen, biochemical, luminescence, uHTS; Intestinal-type alkaline phosphatase (Homo sapiens), P09923; purified human IAP, CDP-Star luminescence, 30 min; hits give high values; 1 = vehicle-only enzyme, 0 = enzyme-free background; activation factor at 10 µM; 330,000 tested, 0.16% active;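 active = activation factor of the enzyme at least 2-fold when tested at 20 µM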
# mIAP inh confirm – inhibitors of mouse IAP, confirmation, biochemical, luminescence, single concentration. shares compounds with mIAP block. purified mouse IAP, CDP-Star luminescence, 30 min. inhibition, % at 10 µM. 11,000 tested, 4.7% active;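 active = inhibition of at least 40% at 10 µM in either of the two replicates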;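 note: plate controls were DMSO wells with enzyme for no effect and buffer wells lacking enzyme for full effect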
# Active calls of the source: *; i = inactive; · = not tested or not shown. Compounds with a hit are over-represented: about 0.77% of the library has one in this group of screens.
SMILES,bIAP act,mIAP block,bIAP inh,mIAP activ,hIAP block,hIAP act,mIAP inh confirm
CC(C)(C)c1nc(NC(=O)Nc2ccccc2)sc1Br,1,-192,-2,2.9*,5,0.95,-112
O=C1CC(c2ccco2)CC(O)=C1C=Nc1cc(Cl)ccc1O (centres undefined),1.4,64*,-42,0.36,-68,1.7,70*
COc1ccc(CCN2C(=O)/C(=C\c3ccco3)SC2=S)cc1OC,0.9,42*,6,0.58,-1,1,45*
Cc1nn(Cc2ccc(Cl)c(Cl)c2)c(C)c1NC(=O)c1cn(-c2ccccc2)nc1-c1ccccc1,1,-193,0,2.9*,-20,1.2,-162
Cc1ccsc1C(=O)OCC(=O)NCc1ccc(Cl)cc1,·,0,·,1,6,0.94,·
Cc1ccc(NC(=O)C2CC(=O)n3c(nc4ccccc43)N2)cc1Cl (centres undefined),2.4*,-258,-136,3.6*,-92,1.9,-125
Cc1cc(C)cc(NC(=O)Nc2ccccc2N2CCCCC2)c1,·,-227,·,3.3*,-12,1.1,-112
Cc1cc(C)n(CCCN2CCC(C(=O)Nc3cccc(-c4cccc(F)c4)c3)CC2)n1,·,-250,·,3.5*,0,1,-202
COC(=O)c1[nH]c2cc(OC)c(OC)cc2c1/C=N/Nc1ccccc1,·,-8,·,1.1,2,0.98,·
CCOC(=O)c1ccc(N2CCN(c3ccccc3F)CC2)c(NC(=O)Nc2ccccc2)c1,1,i,3,6.6*,-42,1.4,-214
O=C(Nc1cccc(Cl)c1)NC1CC2CCC1C2 (centres undefined),·,-220,·,3.2*,-11,1.1,-164
Cc1cc(C)cc(C(=O)Nc2ccc(N3CCCC3)cc2)c1,1.2,4,-16,0.96,8,0.92,·
c1ccc(-c2csc(NC3CCCCC3)n2)cc1,·,4,·,0.96,20,0.8,·
O=C(Nc1ccc(Cl)cc1)NC1CCCCC1Cc1ccco1 (centres undefined),1.6,i,-56,7.8*,-20,1.2,-111
Cc1ccc(-c2cc(C(=O)Nc3cc(C)ccc3C)[nH]n2)c(O)c1,0.9,4,9,0.96,-49,1.5,·
O=C(Nc1ccccc1)Nc1csc2ccccc12,·,-223,·,3.2*,-4,1,-108
COc1ccc(C(=O)N/C(=C\c2ccco2)C(=O)NCCCn2ccnc2)cc1,0.9,8,5,0.92,6,0.94,·
CCCSC1=N/C(=C\C=C\c2ccco2)C(=O)S1,0.7,45*,31,0.55,6,0.94,61*
c1ccc(-c2nnc(CN3CCCCC3)o2)cc1,·,-16,·,1.2,-4,1,·
C#CCOCCOCCOCCNc1nc(N2CCN(C(=O)CCCCCCCCCCNC(=O)[C@H]([C@@H](C)CC)n3cc(CCCCCN)nn3)CC2)nc(N2CCN(C(=O)CCCCCCCCCCNC(=O)[C@@H]([C@H](C)CC)n3cc(CCCCCN)nn3)CC2)n1,·,i,·,6.6*,3,0.97,i
O=C(Nc1cccc(Cl)c1)Nc1ccc2c(c1)OCO2,0.8,-162,18,2.6*,5,0.95,-146
O=C1/C(=C\c2ccco2)NC(=S)N1c1ccccc1,0.9,28,12,0.72,-26,1.3,·
CC(C)c1cc(C(C)C)c(S(=O)(=O)N2CCNCC2)c(C(C)C)c1,·,-6,·,1.1,-37,1.4,·
Cc1ccc(S(=O)(=O)/N=C2/NC(=O)/C(=C\c3ccco3)S2)cc1,1,40*,2,0.6,8,0.92,43*
COc1ccccc1CCNC(=O)c1ccc(Br)s1,·,-6,·,1.1,-5,1.1,·
SMILES,bIAP act,mIAP block,bIAP inh,mIAP activ,hIAP block,hIAP act,mIAP inh confirm
Oc1ccc(/C=N/Nc2cc(N3CCOCC3)nc(N3CCOCC3)n2)cc1O,1,42*,4,0.58,-11,1.1,63*
CS(=O)(=O)c1ccccc1-c1nc(-c2ccc([N+](=O)[O-])cc2)no1,1.1,5,-6,0.95,-7,1.1,·
CCCN1C(=O)c2ccc(C(=O)Nc3nccs3)cc2C1=O,1,-3,2,1,-22,1.2,·
COCCn1nnnc1C(c1cc2cc(C)ccc2[nH]c1=O)N1CCCCCC1 (centres undefined),1.1,67*,-13,0.33,8,0.92,70*
O=C(CN1CCN(c2ccccc2F)CC1)c1ccc(O)c(O)c1,·,45*,·,0.55,15,0.85,51*
CCOP(=O)(OCC)C(NC(=O)Nc1ccc(C)c(Cl)c1)c1ccccc1 (centres undefined),1.1,-237,-6,3.4*,8,0.92,-159
CCc1ccc(N2CSC3=C(C#N)C(c4cccs4)CC(=O)N3C2)cc1 (centres undefined),0.7,31,25,0.69,-1,1,·
C#CCNC(=O)C1=C[C@H](C)[C@@H](CCCO)[C@H](OCC)O1,1,2,0,0.98,10,0.9,·
Cn1c(CNc2ccc(Cl)cc2)nc2ccccc21,0.6,-16,35,1.2,1,0.99,·
c1ccc2[nH]c(CCCCc3nc4ccccc4[nH]3)nc2c1,·,-6,·,1.1,-43,1.4,·
CCOC(=O)C1=CNS(=O)(=O)NC1c1ccc(C)cc1 (centres undefined),·,2,·,0.98,·,·,·
O=C(Nc1ccc(F)c(Cl)c1)C1CC(=O)n2c(nc3ccccc32)N1 (centres undefined),1.3,-182,-30,2.8*,-89,1.9,-142
COc1ccc(C2=NOC(Cn3nc(-c4ccccc4)cc3C(=O)NCc3cccc(Br)c3)C2)cc1 (centres undefined),·,-276,·,3.8*,-10,1.1,-112
CC(C)(C)N1CC(OC(N)=O)C1,·,7,·,0.93,1,0.99,·

# Screening data: PubChem, Sanford-Burnham Center for Chemical Genomics
